The list is not random: actives were taken first. Their share in the collection is about 4%.
SIRT5 inh = SIRT5 desuccinylase inhibitors, primary screen, biochemical, fluorescence imaging, single point, set 5. NAD-dependent protein deacylase sirtuin-5, mitochondrial (Homo sapiens), Q9NXA8. Purified SirT5, succinyl-peptide AMC, trypsin-coupled fluorescence. inhibition, % at 15 µM. 330,000 compounds, 1.1% hits. AID 652115, 2013; in the data active = inhibition above about 15%
Target sequence (Q9NXA8 whole entry, looked up): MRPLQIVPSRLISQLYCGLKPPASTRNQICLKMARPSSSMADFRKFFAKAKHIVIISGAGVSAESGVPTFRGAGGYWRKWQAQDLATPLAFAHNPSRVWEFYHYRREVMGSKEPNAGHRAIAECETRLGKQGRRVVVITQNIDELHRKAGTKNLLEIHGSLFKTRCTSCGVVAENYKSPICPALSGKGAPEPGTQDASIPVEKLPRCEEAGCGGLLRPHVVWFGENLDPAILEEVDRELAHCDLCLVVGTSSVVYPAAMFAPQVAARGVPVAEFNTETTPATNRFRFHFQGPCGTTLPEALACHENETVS
rRNA inh HTS = reduced GFP signal of wild-type E. coli, primary screen, bacterial rRNA inhibitor project, GFP/RFP fluorescence, OD600, single point | E. coli WT GFP vs humanized-ribosome RFP mutants, 24 h; stronger effect = lower value; DMSO median 0, no signal -100 | GFP signal change (wild-type ribosome), % (test concentration not listed) | 350,000 compounds, 1.6% hits | AID 720706, 2013;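 active = significant combined selectivity score with lowered wild-type GFP, culture density cut under 30%, mutant RFP and density less affected; inactive = any of these conditions unmet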
E-sel inducer = E-selectin induction in HUVECs, primary screen, imaging, HUVEC, immunofluorescence imaging, single point; normalized: neutral wells 0, TNF-alpha wells 100; activation, % at 7.58 µM; P16581; 260,000 compounds, 0.37% hits;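 active = mean E-selectin-positive cell signal at least 10% of the positive control, reached in at least 60% of replicates, without over 20% cell loss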
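Test system – human umbilical vein endothelial cells (HUVEC), E-selectin induction · Input – 3,000 HUVEC seeded per well · Buffer or medium – EGM-2, gelatin · Compound dosing – single-point compound dose · Detection – immunofluorescence imaging · Measure – percent E-selectin-positive cells · Controls – TNF-alpha high, DMSO low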
C2C12 statin = suppressors of statin myotoxicity in C2C12 myotubes, primary screen, cell-based, single point, plate reader; C2C12 myotubes + simvastatin, ATP luminescence, 48 h; scaled: DMSO 0, geranylgeraniol control 100; rescue of ATP level, % at 7.49 µM; 330,000 compounds, 0.78% hits; AID 602340, 2012;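 active = mean ATP rescue above about 67%, or every replicate alone reaching that limit, limit read from the data, passing the limit was not always enough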;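 note: myotubes were challenged with 10 µM simvastatin during compound exposure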
FGF22 binding = binders of human FGF22 protein, primary screen, FGF22 synaptogenesis inhibitor project, biophysical, thermal shift, single point | Fibroblast growth factor 22 (Homo sapiens), Q9HCT0 | recombinant FGF22 thermal shift, SYPRO orange fluorescence; percent of sucrose octasulfate shift, DMSO zero | AID 651658, 2012 | activity (Tm shift, normalised), % at 9.99 µM | 340,000 compounds, 1.5% hits;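 active = mean Tm shift, scaled 0 neutral to 100 positive control, at about 1.3% or above, every replicate too, limit read from the data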
Target sequence (Q9HCT0 whole entry, looked up): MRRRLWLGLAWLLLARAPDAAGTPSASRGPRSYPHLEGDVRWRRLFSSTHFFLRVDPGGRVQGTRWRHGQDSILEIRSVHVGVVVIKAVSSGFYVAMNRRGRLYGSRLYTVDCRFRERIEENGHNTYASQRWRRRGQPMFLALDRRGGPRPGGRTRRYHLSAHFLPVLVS
FN deposit inh = inhibitors of fibronectin matrix deposition, primary screen, AH1F cells, Alexa488-fibronectin fluorescence, plate reader | AH1F fibroblasts, overnight | inhibition, % at 12.6 µM | 350,000 compounds, 0.086% hits;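 active = mean inhibition across replicates of 30% or more, regardless of how many single replicates reach that level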;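 note: positive control wells lacked labelled fibronectin entirely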
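Material – AH1F fibroblast monolayer, labelled fibronectin deposition · Reagent – labelled fibronectin 24 nM · Timing – 1 h adhesion, overnight exposure · Measured by – fluorescence at 485 nm excitation, 525 nm emission · Read-out – inhibition of fibronectin deposition signal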
An asterisk follows results filed as active; . = no result shown; ! = a repeat was not active.

SMILES | SIRT5 inh | rRNA inh HTS | E-sel inducer | C2C12 statin | FGF22 binding | FN deposit inh
COC(=O)c1c(C)[nH]c(C(=O)C(C)OC(=O)C2CC(=O)N(c3ccc(C)cc3)C2)c1C (configuration not stated) | -3 | -23* | . | 7 | 0 | 5
C[C@@H]1CN([C@@H](C)CO)C(=O)c2cc(NC(=O)Nc3ccccc3)ccc2O[C@@H]1CN(C)Cc1ccc(Oc2ccccc2)cc1 | 17* | -4 | 0 | -51 | 0 | .
O=S(=O)(Nc1ccc(-n2cccc2)cc1)c1ccc(Cl)c(Cl)c1 | 5 | -45* | . | 18 | 0 | 0
C[C@H]1CN([C@@H](C)CO)C(=O)c2cc(NS(=O)(=O)c3cn(C)cn3)ccc2O[C@H]1CN(C)Cc1ccncc1 | 2 | 0 | -5 | -28 | 0 | .
CO[C@H]1CN(C)C(=O)c2ccc(NS(=O)(=O)c3ccccc3C)cc2OC[C@H](C)N(C)C[C@@H]1C | 0 | -1 | 1 | . | 0 | .
OCCC1CN(Cc2cccn2-c2cccnc2)CCN1Cc1ccc(F)cc1 (configuration not stated) | 1 | 14 | -4 | -1 | 0 | 3
COc1ccc(S(=O)(=O)Nc2ccc3c(c2)C(=O)N([C@@H](C)CO)C[C@@H](C)[C@@H](CN(C)S(=O)(=O)c2ccc(C)cc2)O3)cc1 | 2 | -1 | 0 | -22 | 0 | .
C[C@H](CO)N1C[C@H](C)[C@H](CN(C)C(=O)c2cccnc2)Oc2ncc(C3=CCCCC3)cc2C1=O | -21 | 3 | 1 | 5 | 0 | .
COc1ccc(S(=O)(=O)N(C)C[C@H]2OCCCC[C@H](C)Oc3ccc(NS(=O)(=O)c4ccc(C)cc4)cc3C(=O)N([C@H](C)CO)C[C@@H]2C)cc1 | 23* | -3 | 0 | 11 | 0 | .
CCOC(=O)C1(Cc2cccc(OC)c2)CCN(CCO)CC1 | -7 | 16 | -1 | 7 | 44* | .
O=C(NNC(=S)NC(=O)c1cccs1)c1cccnc1 | 17* | -34 | 4 | . | 0 | 2
CCN(CC)S(=O)(=O)c1ccc(Cl)c(C(=O)N2CCc3ccccc32)c1 | . | . | . | 26 | . | .
CCCc1c(C(=O)OCC)[nH]c2c1C(=O)CCC2 | 29* | 5 | 0 | -2 | 0 | 9
Cc1ccc(S(=O)(=O)Nc2ccc3c(c2)C(=O)N([C@H](C)CO)C[C@@H](C)[C@@H](CN(C)Cc2ccc4c(c2)OCO4)OCCCC[C@@H](C)O3)cc1 | 5 | 1 | 0 | 32 | 0 | .
CCCNC(=O)N[C@@H]1CC[C@@H](CCNS(=O)(=O)c2cccc(F)c2)O[C@@H]1CO | -1 | 1 | 0 | 8 | 0 | -2
Cc1ccc2cc(CN(CCc3ccccc3)C(=S)NCCCN(C)C)c(=O)[nH]c2c1 | 1 | -26 | . | -7 | 0 | 7
C[C@@H]1CN([C@@H](C)CO)C(=O)c2cc(NC(=O)Nc3cccc4ccccc34)ccc2O[C@@H](C)CCCCO[C@@H]1CN(C)S(=O)(=O)c1ccccc1 | 5 | -1 | . | . | 1 | -2
CCOC(=O)c1nn(C23CC4CC(CC(C4)C2)C3)c2c1C(=O)N(c1ccc(C)cc1)C2=O | . | . | . | 121* | . | .
CC(C)CC#Cc1ccc2c(c1)O[C@@H](CN(C)Cc1cccnc1)[C@@H](C)CN([C@H](C)CO)S2(=O)=O | . | -10 | 0 | 9 | 0 | -5
O=C(NCc1ccc(Cl)cc1Cl)C1CC(=O)N(Cc2ccccc2)C1 (configuration not stated) | -2 | -23* | 3 | 10 | 0 | 2
C[C@@H]1CCCCO[C@H](CN(C)C(=O)NC2CCCCC2)[C@H](C)CN([C@@H](C)CO)C(=O)c2cc(NC(=O)Cc3ccccc3)ccc2O1 | 6 | -4 | 1 | . | 0 | .
c1cnc2ncc3sccc3c2c1 | 1 | 6 | . | . | 43* | 5
O=C(Nc1ccncc1)c1ccc(Br)cc1 | -2 | 8 | 0 | 12 | 0 | 2
Cc1nc2ccccc2n1Cc1ccc(Br)cc1 | -3 | -47* | . | . | 0 | 7
CN(C)c1ccc(C2C3CCCc4ccccc4C3=NN2C)cc1 (configuration not stated) | -2 | -27* | . | -9 | 0 | 1
SMILES | SIRT5 inh | rRNA inh HTS | E-sel inducer | C2C12 statin | FGF22 binding | FN deposit inh
CC(C)C#Cc1cnc2c(c1)C(=O)N([C@@H](C)CO)C[C@H](C)[C@H](CN(C)C(=O)Nc1ccccc1)O2 | 0 | -4 | 0 | 14 | 0 | -20
COc1ccc(S(=O)(=O)Nc2ccc3c(c2)C(=O)N([C@H](C)CO)C[C@@H](C)[C@@H](CN(C)Cc2ccc(C(F)(F)F)cc2)OCCCC[C@@H](C)O3)cc1 | 15* | 1 | 0 | . | 0 | 15
O=C(NC1CCCCC1c1ccccc1)c1ccccc1 (configuration not stated) | . | -10 | 0 | . | 44* | 0
CC(=O)Nc1sc(N/N=C/c2ccc(N(C)C)cc2)nc1-c1ccc(C)cc1 | -5 | -33* | 0 | . | 0 | -14
COc1cccc(C(=O)Nc2ccc3c(c2)OC[C@@H](C)N(CC2CC2)C[C@@H](C)[C@@H](OC)CN(C)C3=O)c1 | -1 | -1 | 0 | 1 | 0 | 2
C[C@@H]1CN([C@H](C)CO)C(=O)c2cccc(NC(=O)C3CCOCC3)c2O[C@@H]1CN(C)Cc1ccc2c(c1)OCO2 | . | -1 | . | -4 | 0 | 2
C[C@H](CO)N1C[C@H](C)[C@@H](CN(C)CC2CCCCC2)Oc2c(NC(=O)Cc3ccccc3)cccc2C1=O | 21* | -45 | . | 13 | 0 | 7
CC(C)CC(NS(=O)(=O)OCC(Cl)(Cl)Cl)c1ccccc1 (configuration not stated) | 7 | -32 | 0 | 2 | 0 | -10
O=C(Cn1cnc2c(nnn2Cc2ccc(Cl)cc2)c1=O)NC1CCCC1 | . | . | . | 4 | . | .
O=C(COC(=O)c1nc(Cl)ccc1Cl)Nc1ccccc1OC(F)F | -4 | -19* | 4 | -6 | 0 | -2
Cc1ccc(S(=O)(=O)Nc2ccc3c(c2)C(=O)N([C@@H](C)CO)C[C@H](C)[C@H](CN(C)Cc2ccc(Cl)c(Cl)c2)O3)cc1 | 8 | 4 | 0 | 46 | 0 | .
Nc1ccc(C2=Nc3cccc4cccc(c34)N2)cc1 | 4 | . | . | -4 | 43* | -8
CCN1CCN(CC(=O)N2N=C(c3cccs3)CC2c2ccc(OC)cc2)C(=O)C1=O (configuration not stated) | 3 | -3 | . | . | 43* | .
O=C(C[C@@H]1C[C@H]2c3cc(NC(=O)C4CCC4)ccc3O[C@H]2[C@H](CO)O1)NCc1cc(F)ccc1F | 5 | -3 | 0 | 0 | 0 | -4
CC(C)(C)S(=O)(=O)c1cnc(-c2cnccn2)nc1N | . | 16 | 46* | . | 0 | 0
